In ChEMBL document CHEMBL5712087, “Targeting bromodomain-containing protein 4 (BRD4) inhibits MYC expression in colorectal cancer cells” (Neoplasia, 2019) one finds Activity data, which are given here for two compounds.

Active and inactive are the calls of the source. No cut-off for these calls is given here.

Experiment [1] concerns the target T1, Protein cereblon/Bromodomain-containing protein 4 (Homo sapiens) (UniProt O60885+Q96SW2). The experiment can be described thus: PROTAC activity at BRD4/Cereblon in human HCT116 p53+/+ cells assessed as decrease in BRD4 protein degradation at 5 to 10 uM for 24 hrs by Western blot analysis. The format is cell-based. As to conditions: HCT-116, dose 5-10 µM. The method, boiled down:
(§1)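 Eight CRC lines exposed 24 h to PROTAC at 5 or 10 µM (stocks 2 mM in DMSO, diluted in PBS or medium). Lysis in RIPA with protease/phosphatase inhibitors and 2.5 mmol/l DTT; 15 µg protein on 10% SDS-PAGE, semi-dry transfer to nitrocellulose. Anti-BRD4 or anti-MYC at 1:1,000 overnight at 4 °C; GAPDH or β-actin loading control; chemiluminescence.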
(In general: Immunoblotting shows a protein as a band on a membrane.)

The target in experiment [2] is T1, Protein cereblon/Bromodomain-containing protein 4 (Homo sapiens). The experiment can be described thus: PROTAC activity at BRD4/Cereblon in human COLO 320 cells assessed as decrease in BRD4 protein degradation at 5 to 10 uM for 24 hrs by Western blot analysis. It counts as cell-based. As to conditions: dose 5-10 µM. The method, boiled down: as §1
The target is the same in experiment [3]. In words: PROTAC activity at BRD4/Cereblon in human LS174T cells assessed as decrease in MYC mRNA level at 100 to 1000 nM for 24 hrs by RT-qPCR analysis. It counts as cell-based. As to conditions: dose 100-1000 nM. An outline of the steps:
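Total RNA from 10^6 cells after 24 h treatment, Trizol-extracted and integrity-checked. 0.7 µg reverse transcribed, then SYBR-type qPCR: 95 °C 5 min, 40 cycles of 95 °C 15 s/60 °C 60 s. Melting curves checked. MYC or BRD4 normalised to PPIA and ACTB by ΔΔCq. At least three experiments; means ± SD.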
On the technique in general: Quantitative PCR measures a nucleic acid by following its amplification.

Experiment [4] shares this target. The experiment can be described thus: PROTAC activity at BRD4/Cereblon in human DLD-1 cells assessed as decrease in MYC protein expression at 5 to 10 uM for 24 hrs by Western blot analysis. As to conditions: dose 5-10 µM. It counts as cell-based. An outline of the steps: as §1
Experiment [5] shares this target. In words: PROTAC activity at BRD4/Cereblon in human fibroblast cells assessed as decrease in BRD4 protein degradation at 500 to 1000 nM for 24 hrs by Western blot analysis. The format is cell-based. The following applies: dose 500-1000 nM. The method, boiled down: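 Cells treated 24 h across 1 nM–10 µM range (fibroblasts at 500/1000 nM). Immunoblot: RIPA lysate with 2.5 mmol/l DTT, 15 µg per lane on 10% SDS-PAGE, nitrocellulose, 5% milk block 1 h. BRD4 or MYC primary 1:1,000 overnight at 4 °C, HRP secondary 1:10,000 for 60 min; GAPDH/β-actin loading control; ECL detection.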

Experiment [6] concerns the target T2, von Hippel-Lindau disease tumor suppressor/Bromodomain-containing protein 4 (Homo sapiens) (UniProt O60885+P40337). The experiment can be described thus: PROTAC activity at BRD4/VHL E3 ligase in human LS174T cells assessed as BRD4 protein degradation at 250 nM for 2 hrs and measured 22 hrs after washout by Western blot analysis. It counts as cell-based. An outline of the steps: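 LS174t cells were exposed to PROTAC for 2 h. For washout, the PROTAC was removed by changing the culture medium and cells were harvested 22 h later. BRD4 was assessed by western blot (15 µg lysate, 10% SDS-PAGE, chemiluminescence), normalised against GAPDH/β-actin.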

The target of experiment [7] is T2, von Hippel-Lindau disease tumor suppressor/Bromodomain-containing protein 4 (Homo sapiens). In words: PROTAC activity at BRD4/VHL E3 ligase in human LS174T cells assessed as BRD4 protein degradation at 1 µM for 2 hrs by Immunofluorescence analysis.
The target is the same in experiment [8]. The experiment can be described thus: PROTAC activity at BRD4/VHL E3 ligase in human LS174T dbet1 resistant cells assessed as MYC protein expression at 500 to 1000 nM for 24 hrs by Western blot analysis. It counts as cell-based. As to conditions: dose 500-1000 nM. An outline of the steps: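 Resistant LS174t cells were derived by four months' exposure to rising dBET1 concentrations, with outgrowing cells expanded. Resistant and parental cells were then treated and analysed for BRD4 and MYC protein by western blot (GAPDH/β-actin control) and for MYC mRNA by qPCR normalised to PPIA/ACTB (ΔΔCq).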

For experiment [9] the target is unchanged. In words: PROTAC activity at BRD4/VHL E3 ligase in human LS174T cells assessed as BRD4 mRNA level at 500 to 1000 nM for 24 hrs by RT-qPCR analysis. The following applies: dose 500-1000 nM. The format is cell-based. The method, boiled down:
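LS174t cells were treated for 24 h, then total RNA was Trizol-extracted from 10^6 cells and integrity-checked. 0.7 µg RNA was reverse transcribed and SYBR-type qPCR run for 40 cycles (95 °C 15 s, 60 °C 60 s), with melt-curve control. MYC or BRD4 mRNA was normalised to PPIA and ACTB by the ΔΔCq method. Experiments were run at least three times; mean ± SD.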

Experiment [10] has the same target. In words: PROTAC activity at BRD4/VHL E3 ligase in human Caco-2 cells assessed as decrease in BRD4 protein degradation at 5 to 10 uM for 24 hrs by Western blot analysis. The format is cell-based. As to conditions: dose 5-10 µM. An outline of the steps: as §1
Experiment [11] has the same target. In words: PROTAC activity at BRD4/VHL E3 ligase in human fibroblast cells assessed as decrease in BRD4 protein degradation at 100 to 250 nM for 24 hrs by Western blot analysis. It counts as cell-based. As to conditions: dose 100-250 nM. The method, boiled down:
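Normal human dermal fibroblasts in 10% FCS medium were treated with 100 or 250 nM PROTAC. BRD4 and MYC protein were assessed by western blot (15 µg RIPA lysate, 10% SDS-PAGE, primary 1:1,000 overnight at 4 °C), with GAPDH/β-actin as loading control.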

For experiment [12] the target is unchanged. In words: PROTAC activity at BRD4/VHL E3 ligase in human LS174T cells assessed as decrease in BRD4 protein degradation at 5 to 10 uM for 24 hrs by Western blot analysis. It counts as cell-based. The following applies: dose 5-10 µM. An outline of the steps:
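Eight CRC lines, including LS174t (RPMI 1640) and SW480 (DMEM/HamsF12), all with 10% FCS, were treated with PROTAC at 5 and 10 µM. BRD4 and MYC proteins were detected by immunoblot (RIPA lysate, 15 µg, 10% gel, primary 1:1,000 overnight at 4 °C), with GAPDH/β-actin as loading control.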

T2 sequence (P40337 whole entry, looked up, other chains not shown): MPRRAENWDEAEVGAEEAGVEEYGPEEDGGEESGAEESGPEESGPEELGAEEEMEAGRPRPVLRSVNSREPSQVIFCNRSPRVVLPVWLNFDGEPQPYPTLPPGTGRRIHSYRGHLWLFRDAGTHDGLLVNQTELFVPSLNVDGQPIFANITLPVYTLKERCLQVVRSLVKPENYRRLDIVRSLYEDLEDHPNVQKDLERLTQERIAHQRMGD
T1 sequence (Q96SW2 whole entry, looked up, other chains not shown): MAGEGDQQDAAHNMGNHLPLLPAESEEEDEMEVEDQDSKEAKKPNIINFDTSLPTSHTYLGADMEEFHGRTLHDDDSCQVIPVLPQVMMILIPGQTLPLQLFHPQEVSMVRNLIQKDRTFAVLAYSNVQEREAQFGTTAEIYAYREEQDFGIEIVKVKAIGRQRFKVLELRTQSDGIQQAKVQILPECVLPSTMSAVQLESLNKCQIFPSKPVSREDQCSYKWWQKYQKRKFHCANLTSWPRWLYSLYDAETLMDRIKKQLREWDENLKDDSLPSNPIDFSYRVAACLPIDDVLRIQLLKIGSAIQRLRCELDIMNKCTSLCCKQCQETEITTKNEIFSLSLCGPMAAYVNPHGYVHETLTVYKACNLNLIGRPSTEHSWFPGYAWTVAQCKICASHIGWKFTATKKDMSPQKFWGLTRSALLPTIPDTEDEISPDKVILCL

In the case of `Cc1sc2c(c1C)C(c1ccc(Cl)cc1)=N[C@@H](CC(=O)NCCCCNC(=O)COc1cccc3c1C(=O)N(C1CCC(=O)NC1=O)C3=O)c1nnc(C)n1-2` (some centres not stated), the outcome in experiment [1], in experiment [2], in experiment [3], in [4] and in experiment [5] was Active.
As for `Cc1ncsc1-c1ccc(CNC(=O)[C@@H]2C[C@@H](O)CN2C(=O)[C@@H](NC(=O)COCCOCCOCCNC(=O)C[C@@H]2N=C(c3ccc(Cl)cc3)c3c(sc(C)c3C)-n3c(C)nnc32)C(C)(C)C)cc1`, the result in [6] and in experiment [9] was inactive. In addition, the result in experiment [7], in [8], in [10], in [11] and in [12] was Active.
